# Source: ChEMBL document CHEMBL5247575 (J Med Chem, 2018)
# System: Klebsiella pneumoniae
# Test: Synergistic antibacterial activity against Klebsiella pneumoniae 935/1884 producing KPC-3 assessed as cefepime MIC at 4 ug/ml by broth microdilution method
# Type: functional
# Details: dose 4 µg/ml
row,SMILES,MIC
1,N#C[C@@H]1CC[C@@H]2CN1C(=O)N2OS(=O)(=O)[O-].[Na+],0.25 µg/mL

# System: Klebsiella pneumoniae
# Test: Synergistic antibacterial activity against Klebsiella pneumoniae 935/1884 producing KPC-3 assessed as cefepime MIC at 8 ug/ml by broth microdilution method
# Type: functional
# Details: dose 8 µg/ml
row,SMILES,MIC
1,N#C[C@@H]1CC[C@@H]2CN1C(=O)N2OS(=O)(=O)[O-].[Na+],≤ 0.12 µg/mL

# System: Bacteria
# Test: Inhibition of bacteria PDC-3 assessed as half life using nitrocefin as substrate
# Details: not given
row,SMILES,T1/2
1,N#C[C@@H]1CC[C@@H]2CN1C(=O)N2OS(=O)(=O)[O-].[Na+],4.1 min

# System: Klebsiella pneumoniae
# Test: Synergistic antibacterial activity against Klebsiella pneumoniae 972/1910 producing KPC-3 assessed as cefepime MIC at 8 ug/ml by broth microdilution method
# Type: functional
# Details: dose 8 µg/ml
row,SMILES,MIC
1,N#C[C@@H]1CC[C@@H]2CN1C(=O)N2OS(=O)(=O)[O-].[Na+],0.25 µg/mL

# System: Acinetobacter baumannii
# Test: Synergistic antibacterial activity against Acinetobacter baumannii PR381 producing OXA-24/40 assessed as cefepime MIC at 8 ug/ml by broth microdilution method
# Type: functional
# Details: dose 8 µg/ml
row,SMILES,MIC
1,N#C[C@@H]1CC[C@@H]2CN1C(=O)N2OS(=O)(=O)[O-].[Na+],16 µg/mL

# System: Pseudomonas aeruginosa
# Test: Synergistic antibacterial activity against Pseudomonas aeruginosa 715 assessed as cefepime MIC at 4 ug/ml by broth microdilution method
# Type: functional
# Details: dose 4 µg/ml
row,SMILES,MIC
1,N#C[C@@H]1CC[C@@H]2CN1C(=O)N2OS(=O)(=O)[O-].[Na+],16 µg/mL

# System: Acinetobacter baumannii
# Test: Synergistic antibacterial activity against ADC deleted Acinetobacter baumannii assessed as meropenem MIC at 8 ug/ml by broth microdilution method
# Type: functional
# Details: dose 8 µg/ml
row,SMILES,MIC
1,N#C[C@@H]1CC[C@@H]2CN1C(=O)N2OS(=O)(=O)[O-].[Na+],≤ 0.12 µg/mL

# System: Escherichia coli
# Test: Synergistic antibacterial activity against Escherichia coli DH10B transfected with pBC SK (-) KPC-2 assessed as cefepime MIC at 4 ug/ml by broth microdilution method
# Type: functional
# Details: dose 4 µg/ml
row,SMILES,MIC
1,N#C[C@@H]1CC[C@@H]2CN1C(=O)N2OS(=O)(=O)[O-].[Na+],≤ 0.12 µg/mL

# System: Escherichia coli
# Test: Synergistic antibacterial activity against Escherichia coli DH10B transfected with pBC SK (-) KPC-3 assessed as cefepime MIC at 4 ug/ml by broth microdilution method
# Type: functional
# Details: dose 4 µg/ml
row,SMILES,MIC
1,N#C[C@@H]1CC[C@@H]2CN1C(=O)N2OS(=O)(=O)[O-].[Na+],≤ 0.12 µg/mL

# System: Klebsiella pneumoniae
# Test: Synergistic antibacterial activity against Klebsiella pneumoniae 901/1860 producing KPC-3 assessed as cefepime MIC at 4 ug/ml by broth microdilution method
# Type: functional
# Details: dose 4 µg/ml
row,SMILES,MIC
1,N#C[C@@H]1CC[C@@H]2CN1C(=O)N2OS(=O)(=O)[O-].[Na+],≤ 0.12 µg/mL

# System: Klebsiella pneumoniae
# Test: Antibacterial activity against Klebsiella pneumoniae jefferson 1775 producing OXA-48 by broth microdilution method
# Type: functional
# Details: not given
row,SMILES,MIC
1,N#C[C@@H]1CC[C@@H]2CN1C(=O)N2OS(=O)(=O)[O-].[Na+],> 16 µg/mL

# System: Acinetobacter baumannii
# Test: Synergistic antibacterial activity against ADC deleted Acinetobacter baumannii transfected with pWH1266 OXA-23 assessed as meropenem MIC at 8 ug/ml by broth microdilution method
# Type: functional
# Details: dose 8 µg/ml
# Outline: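 Broth microdilution per CLSI guidelines in frozen panels. Test compound held at fixed 8 mg/L while the partner β-lactam concentration was increased. Run in triplicate; modal MIC reported.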
row,SMILES,MIC
1,N#C[C@@H]1CC[C@@H]2CN1C(=O)N2OS(=O)(=O)[O-].[Na+],4 µg/mL

# System: Acinetobacter baumannii
# Test: Synergistic antibacterial activity against Acinetobacter baumannii PR440 producing OXA-23/24/40 assessed as meropenem MIC at 4 ug/ml by broth microdilution method
# Type: functional
# Details: dose 4 µg/ml
row,SMILES,MIC
1,N#C[C@@H]1CC[C@@H]2CN1C(=O)N2OS(=O)(=O)[O-].[Na+],4 µg/mL

# System: Acinetobacter baumannii
# Test: Synergistic antibacterial activity against Acinetobacter baumannii PR408 producing OXA-24/40 assessed as meropenem MIC at 4 ug/ml by broth microdilution method
# Type: functional
# Details: dose 4 µg/ml
row,SMILES,MIC
1,N#C[C@@H]1CC[C@@H]2CN1C(=O)N2OS(=O)(=O)[O-].[Na+],> 16 µg/mL

# System: Klebsiella pneumoniae
# Test: Synergistic antibacterial activity against Klebsiella pneumoniae NY BS producing OXA-232 assessed as cefepime MIC at 8 ug/ml by broth microdilution method
# Type: functional
# Details: dose 8 µg/ml
row,SMILES,MIC
1,N#C[C@@H]1CC[C@@H]2CN1C(=O)N2OS(=O)(=O)[O-].[Na+],1 µg/mL

# System: Escherichia coli
# Test: Synergistic antibacterial activity against Escherichia coli DH10B transfected with pBR322-catI-KPC-2 assessed as meropenem MIC at 4 ug/ml by broth microdilution method
# Type: functional
# Details: dose 4 µg/ml
# Outline: (§1)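 Broth microdilution per CLSI guidelines, using custom frozen panels. […] Each partner drug was also tested alone. MICs were run in triplicate and the modal value is reported.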
row,SMILES,MIC
1,N#C[C@@H]1CC[C@@H]2CN1C(=O)N2OS(=O)(=O)[O-].[Na+],≤ 0.12 µg/mL

# System: Acinetobacter baumannii
# Test: Synergistic antibacterial activity against Acinetobacter baumannii PR448 producing OXA-23 assessed as meropenem MIC at 4 ug/ml by broth microdilution method
# Type: functional
# Details: dose 4 µg/ml
row,SMILES,MIC
1,N#C[C@@H]1CC[C@@H]2CN1C(=O)N2OS(=O)(=O)[O-].[Na+],2 µg/mL

# System: Escherichia coli
# Test: Synergistic antibacterial activity against Escherichia coli DH10B transfected with pBC SK (-) KPC-2 assessed as meropenem MIC at 4 ug/ml by broth microdilution method
# Type: functional
# Details: dose 4 µg/ml
row,SMILES,MIC
1,N#C[C@@H]1CC[C@@H]2CN1C(=O)N2OS(=O)(=O)[O-].[Na+],≤ 0.12 µg/mL

# System: Pseudomonas aeruginosa
# Test: Synergistic antibacterial activity against Pseudomonas aeruginosa 795 assessed as meropenem MIC at 8 ug/ml by broth microdilution method
# Type: functional
# Details: dose 8 µg/ml
row,SMILES,MIC
1,N#C[C@@H]1CC[C@@H]2CN1C(=O)N2OS(=O)(=O)[O-].[Na+],16 µg/mL

# System: Acinetobacter baumannii
# Test: Synergistic antibacterial activity against ADC deleted Acinetobacter baumannii transfected with pWH1266 producing OXA-24/40 assessed as meropenem MIC at 8 ug/ml by broth microdilution method
# Type: functional
# Details: dose 8 µg/ml
row,SMILES,MIC
1,N#C[C@@H]1CC[C@@H]2CN1C(=O)N2OS(=O)(=O)[O-].[Na+],> 16 µg/mL

# System: Klebsiella pneumoniae
# Test: Synergistic antibacterial activity against Klebsiella pneumoniae CAV 1636 producing OXA-181 assessed as meropenem MIC at 4 ug/ml by broth microdilution method
# Type: functional
# Details: dose 4 µg/ml
row,SMILES,MIC
1,N#C[C@@H]1CC[C@@H]2CN1C(=O)N2OS(=O)(=O)[O-].[Na+],≤ 0.12 µg/mL

# System: Klebsiella pneumoniae
# Test: Synergistic antibacterial activity against Klebsiella pneumoniae 440/1360 producing KPC-2 assessed as meropenem MIC at 8 ug/ml by broth microdilution method
# Type: functional
# Details: dose 8 µg/ml
# Outline: as §1
row,SMILES,MIC
1,N#C[C@@H]1CC[C@@H]2CN1C(=O)N2OS(=O)(=O)[O-].[Na+],≤ 0.12 µg/mL

# System: Escherichia coli
# Test: Synergistic antibacterial activity against Escherichia coli DH10B transfected with pBC SK (-) PDC-3 assessed as cefepime MIC at 8 ug/ml by broth microdilution method
# Type: functional
# Details: dose 8 µg/ml
# Outline: as §1
row,SMILES,MIC
1,N#C[C@@H]1CC[C@@H]2CN1C(=O)N2OS(=O)(=O)[O-].[Na+],≤ 0.12 µg/mL

# System: Klebsiella pneumoniae
# Test: Synergistic antibacterial activity against Klebsiella pneumoniae NY BS producing OXA-232 assessed as meropenem MIC at 8 ug/ml by broth microdilution method
# Type: functional
# Details: dose 8 µg/ml
row,SMILES,MIC
1,N#C[C@@H]1CC[C@@H]2CN1C(=O)N2OS(=O)(=O)[O-].[Na+],≤ 0.12 µg/mL

# System: Acinetobacter baumannii
# Test: Synergistic antibacterial activity against Acinetobacter baumannii PR474 producing OXA-23/24/40 assessed as cefepime MIC at 8 ug/ml by broth microdilution method
# Type: functional
# Details: dose 8 µg/ml
row,SMILES,MIC
1,N#C[C@@H]1CC[C@@H]2CN1C(=O)N2OS(=O)(=O)[O-].[Na+],8 µg/mL

# System: Klebsiella pneumoniae
# Test: Synergistic antibacterial activity against Klebsiella pneumoniae 1315/2198 producing KPC-3 assessed as meropenem MIC at 8 ug/ml by broth microdilution method
# Type: functional
# Details: dose 8 µg/ml
# Outline: as §1
row,SMILES,MIC
1,N#C[C@@H]1CC[C@@H]2CN1C(=O)N2OS(=O)(=O)[O-].[Na+],≤ 0.12 µg/mL

# System: Klebsiella pneumoniae
# Test: Synergistic antibacterial activity against Klebsiella pneumoniae 1108/1989 producing KPC-3 assessed as cefepime MIC at 8 ug/ml by broth microdilution method
# Type: functional
# Details: dose 8 µg/ml
# Outline: as §1
row,SMILES,MIC
1,N#C[C@@H]1CC[C@@H]2CN1C(=O)N2OS(=O)(=O)[O-].[Na+],≤ 0.12 µg/mL

# System: Klebsiella pneumoniae
# Test: Synergistic antibacterial activity against Klebsiella pneumoniae CAV 1543 producing OXA-48 assessed as cefepime MIC at 8 ug/ml by broth microdilution method
# Type: functional
# Details: dose 8 µg/ml
row,SMILES,MIC
1,N#C[C@@H]1CC[C@@H]2CN1C(=O)N2OS(=O)(=O)[O-].[Na+],0.25 µg/mL

# System: Pseudomonas aeruginosa
# Test: Synergistic antibacterial activity against Pseudomonas aeruginosa 715 assessed as meropenem MIC at 4 ug/ml by broth microdilution method
# Type: functional
# Details: dose 4 µg/ml
row,SMILES,MIC
1,N#C[C@@H]1CC[C@@H]2CN1C(=O)N2OS(=O)(=O)[O-].[Na+],16 µg/mL

# System: Pseudomonas aeruginosa
# Test: Synergistic antibacterial activity against Pseudomonas aeruginosa 795 assessed as meropenem MIC at 4 ug/ml by broth microdilution method
# Type: functional
# Details: dose 4 µg/ml
row,SMILES,MIC
1,N#C[C@@H]1CC[C@@H]2CN1C(=O)N2OS(=O)(=O)[O-].[Na+],16 µg/mL

# System: Klebsiella pneumoniae
# Test: Synergistic antibacterial activity against Klebsiella pneumoniae 977/1916 producing KPC-3 assessed as meropenem MIC at 4 ug/ml by broth microdilution method
# Type: functional
# Details: dose 4 µg/ml
row,SMILES,MIC
1,N#C[C@@H]1CC[C@@H]2CN1C(=O)N2OS(=O)(=O)[O-].[Na+],≤ 0.12 µg/mL

# System: Klebsiella pneumoniae
# Test: Synergistic antibacterial activity against Klebsiella pneumoniae CAV 1543 producing OXA-48 assessed as meropenem MIC at 4 ug/ml by broth microdilution method
# Type: functional
# Details: dose 4 µg/ml
row,SMILES,MIC
1,N#C[C@@H]1CC[C@@H]2CN1C(=O)N2OS(=O)(=O)[O-].[Na+],≤ 0.12 µg/mL

# System: Klebsiella pneumoniae
# Test: Synergistic antibacterial activity against Klebsiella pneumoniae jefferson 1775 producing OXA-48 assessed as meropenem MIC at 4 ug/ml by broth microdilution method
# Type: functional
# Details: dose 4 µg/ml
row,SMILES,MIC
1,N#C[C@@H]1CC[C@@H]2CN1C(=O)N2OS(=O)(=O)[O-].[Na+],≤ 0.12 µg/mL

# System: Acinetobacter baumannii
# Test: Synergistic antibacterial activity against Acinetobacter baumannii PR420 producing OXA-23/24/40 assessed as cefepime MIC at 4 ug/ml by broth microdilution method
# Type: functional
# Details: dose 4 µg/ml
row,SMILES,MIC
1,N#C[C@@H]1CC[C@@H]2CN1C(=O)N2OS(=O)(=O)[O-].[Na+],> 16 µg/mL

# System: Klebsiella pneumoniae
# Test: Synergistic antibacterial activity against Klebsiella pneumoniae 660/1568 producing KPC-3 assessed as meropenem MIC at 4 ug/ml by broth microdilution method
# Type: functional
# Details: dose 4 µg/ml
# Outline: as §1
row,SMILES,MIC
1,N#C[C@@H]1CC[C@@H]2CN1C(=O)N2OS(=O)(=O)[O-].[Na+],≤ 0.12 µg/mL

# System: Pseudomonas aeruginosa
# Test: Synergistic antibacterial activity against Pseudomonas aeruginosa 839 assessed as cefepime MIC at 8 ug/ml by broth microdilution method
# Type: functional
# Details: dose 8 µg/ml
row,SMILES,MIC
1,N#C[C@@H]1CC[C@@H]2CN1C(=O)N2OS(=O)(=O)[O-].[Na+],8 µg/mL

# System: Acinetobacter baumannii
# Test: Synergistic antibacterial activity against Acinetobacter baumannii PR408 producing OXA-24/40 assessed as meropenem MIC at 8 ug/ml by broth microdilution method
# Type: functional
# Details: dose 8 µg/ml
row,SMILES,MIC
1,N#C[C@@H]1CC[C@@H]2CN1C(=O)N2OS(=O)(=O)[O-].[Na+],> 16 µg/mL

# System: Klebsiella pneumoniae
# Test: Synergistic antibacterial activity against Klebsiella pneumoniae 1354/2241 producing KPC-3 assessed as meropenem MIC at 8 ug/ml by broth microdilution method
# Type: functional
# Details: dose 8 µg/ml
# Outline: as §1
row,SMILES,MIC
1,N#C[C@@H]1CC[C@@H]2CN1C(=O)N2OS(=O)(=O)[O-].[Na+],≤ 0.12 µg/mL
